Experimental data gathered from unrelated publications.
Compare with care: the assays were run in different laboratories.
MTNR1B: Melatonin receptor type 1B (MTNR1B, Homo sapiens, UniProt P49286)

SMILES | target | assay | conditions | endpoint | value
CCc1ccc2scc(CCNC(C)=O)c2c1 | MTNR1B | cAMP, agonist, TR-FRET | – | EC50 | 0.0398 µM
C=C1CC[C@@H]2[C@](C)(CO)[C@H](O)CC[C@@]2(C)[C@@H]1C/C=C1/C(=O)OC[C@H]1O | UDP-glucuronosyltransferase 2B7 (UGT2B7, Homo sapiens, UniProt P16662) | enzyme activity, inhibitor | pH 7.4 | Ki | 5.7 µM
COc1ccc2c(c1)C(=O)C1(CCc3ccccc31)O2 (centres unmarked) | Peptidyl-prolyl cis-trans isomerase NIMA-interacting 1 (PIN1, Homo sapiens, UniProt Q13526) | enzyme activity, inhibitor | – | Ki | 77 µM
Cc1cc2nc3c(=O)[nH]c(=O)nc-3n(C[C@H](O)[C@H](O)[C@H](O)COP(=O)(O)OP(=O)(O)OC[C@H]3O[C@@H](n4cnc5c(N)ncnc54)[C@H](O)[C@@H]3O)c2cc1C | Transformer-2 protein homolog beta (Homo sapiens, UniProt P62995) | binding | lysate | Kd | 0.036 µM
CC(C)c1ccc(CNc2cccc(-c3nnc[nH]3)c2)cc1 | MTNR1B | cell-free assay | – | Ki | 3.72 µM
O=C(NCCc1cccc2ccccc12)C1CCC1 | MTNR1B | ligand displacement, radioligand | cell membranes | Ki | ~0.1 µM
Clc1ccc(CNc2cccc(-c3nnc[nH]3)c2)c(Br)c1 | MTNR1B | cell-free assay | – | Ki | 1.41 µM
Cc1cc(Nc2cc3ncccc3c(N[C@@H]3C[C@H]4CC[C@@H](C3)N4CCC#N)n2)n[nH]1 | Death-associated protein kinase 1 (DAPK1, Homo sapiens, UniProt P53355) | binding, competition with immobilised ligand | – | Kd | 0.096 µM
O=C(O)CC[C@@H](O)C(=O)O | Protein phosphatase 3 catalytic subunit alpha (PPP3CA, Homo sapiens, UniProt Q08209) | binding, SPR | – | Kd | ~67 µM
C=CC(=O)Nc1cccc(CN2C(=O)N(c3c(Cl)c(OC)cc(OC)c3Cl)Cc3cnc(NCCCCN(CC)CC)nc32)c1 | Mitogen-activated protein kinase 7 (MAPK7, Homo sapiens, UniProt Q13164) | binding, competition with immobilised ligand | – | Kd | 0.16 µM
CCC(=O)NC1Cc2ccccc2C(c2ccccc2)C1 (centres unmarked) | MTNR1B | GTPγS binding, agonist, radiometric | cell membranes | EC50 | 0.00158 µM
CC1(C)[C@@H](O)CC[C@]2(C)[C@H]3C(=O)C=C4[C@@H]5C[C@@](C)(C(=O)O)CC[C@]5(C)CC[C@@]4(C)[C@]3(C)CC[C@@H]12 | Peroxiredoxin-1 (PRDX1, Homo sapiens, UniProt Q06830) | binding, SPR | – | Kd | 25 µM
O=C1c2ccccc2CCN1CCCCN1CCN(c2cccc(Cl)c2Cl)CC1 | 5-hydroxytryptamine receptor 1B (HTR1B, Homo sapiens, UniProt P28222) | ligand displacement, radioligand | – | Ki | 0.073 µM
CC(=O)NCCc1c(Cc2ccccc2)[nH]c2ccccc12 | MTNR1B | cAMP, antagonist, TR-FRET | – | Kb | ~0.1 µM
